These results are taken from the array DNA melting data of Ke et al. (doi:10.1101/2024.01.08.574731).

The nature of data set [1]: folding enthalpy; higher = less favourable; fluorescence melt of hairpins on a sequencing array, two-state fit. The note with it: sodium 0.088 M. In outline:
(§1)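 Folding enthalpy and melting temperature were estimated with bootstrapped two-state fits and combined across four replicates by inverse-variance weighting, with fitted temperatures raised by 9.35 °C to match UV melts. The data were Cy3 fluorescence of library hairpins, with annealed Cy3 and quencher oligos, on a sequenced MiSeq flow cell in 50 mM Na-HEPES pH 8.0, 25 mM NaCl, imaged in 2.5 °C steps up to 60 °C and normalised to pre-quench Cy3 and control constructs.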

A short description of data set [2]: melting temperature; fluorescence melt of hairpins on a sequencing array, two-state fit, raised by 9.35 °C to match UV melts. The note with it: sodium 0.088 M. In outline:
as §1

With GTTTTAGGAAACTGAAAC ((((.((....)).)))), the folding enthalpy in data set [1] was -22.1 kcal/mol. In addition, the Tm in data set [2] was found to be 35.2 °C.
On the same counts, the results for GTTTTCGAAAGAAAAC ((((((....)))))) are -29.2 kcal/mol and 57.4 °C.
Regarding GTTTTCGGAAACGAAGAC ((.((((....)))).)), in data set [1], the folding enthalpy was -28.8 kcal/mol. For the same sequence, the Tm in data set [2] worked out at 42.5 °C.
On the same counts, the results for GTTTTCTCGAAAGAGAAC (((..(((....)))))) are -15.3 kcal/mol and 34.7 °C.
On the same counts, the results for GTTTTGCGAAAGCATAAC (((.(((....))).))) are -25.4 kcal/mol and 45.3 °C.
GTTTTGGCGAAAGCCAAC (((..(((....)))))): the folding enthalpy in data set [1] is -8.06 kcal/mol. The Tm in data set [2] is 38.6 °C.
For GTTTTGGGAAACCGAAAC ((((.((....)).)))) the same measures were -38.3 kcal/mol and 45.7 °C.
On the same counts, the results for GTTTTGGGAAACTGAAAC ((((..(....)..)))) are -12.2 kcal/mol and 31.4 °C.
On the same counts, the results for GTTTTTCGAAAGAATAAC (((.(((....))).))) are -28.1 kcal/mol and 34.7 °C.
In the case of GTTTTTGGAAACAGAAAC ((((.((....)).)))), the folding enthalpy in data set [1] was -28.1 kcal/mol. In addition, in data set [2], the Tm came to 32.7 °C.
For TAAACGAAAGTTTA (((((....))))), in data set [1], the folding enthalpy was -15.4 kcal/mol. Further, in data set [2], the Tm turned out to be 41.5 °C.
In the case of TACCTGAAAAGGTA (((((....))))), the folding enthalpy in data set [1] was -14.8 kcal/mol. The Tm in data set [2] was found to be 41.3 °C.
On the same counts, the results for TACGAGAAATCGTA (((((....))))) are -14.9 kcal/mol and 37.5 °C.
With TACTCGAAAGAGTA (((((....))))), the folding enthalpy in data set [1] is -18.1 kcal/mol. The Tm in data set [2] is 47.1 °C.
Take TAGCAGAAATGCTA (((((....))))): in data set [1], the folding enthalpy is -14 kcal/mol. Further, in data set [2], the Tm was 38.1 °C.
On the same counts, the results for TAGCGGAAACGCTA (((((....))))) are -15.9 kcal/mol and 54.3 °C.
As for TAGGGGAAACCCTA (((((....))))), the folding enthalpy in data set [1] is -15.3 kcal/mol. Moreover, in data set [2], the Tm amounted to 40.2 °C.
Turning to TATCTGAAAAGATA (((((....))))), the folding enthalpy in data set [1] is -11.5 kcal/mol. For the same sequence, in data set [2], the Tm was 29.8 °C.
With TATGTGAAAACATA (((((....))))), the folding enthalpy in data set [1] is -12.4 kcal/mol. For the same sequence, the Tm in data set [2] worked out at 35.3 °C.
On the same counts, the results for TATTGGAAACAATA (((((....))))) are -5.94 kcal/mol and 25.5 °C.
As for TCAAGGAAACTTGA (((((....))))), in data set [1], the folding enthalpy is -8.95 kcal/mol. Besides, the Tm in data set [2] worked out at 32 °C.
For TCACGGAAACGTGA (((((....))))) the same measures were -19.9 kcal/mol and 50.9 °C.
For the sequence TCCCGGAAACGGGA (((((....))))), the folding enthalpy in data set [1] is -19.7 kcal/mol. Also, the Tm in data set [2] worked out at 60.7 °C.
Consider TCCGAGAAATCGGA (((((....))))), for which the folding enthalpy in data set [1] is -19.6 kcal/mol. The Tm in data set [2] was determined as 46.4 °C.
TCCGGGAAACCGGA (((((....))))): the folding enthalpy in data set [1] was -20.2 kcal/mol. The Tm in data set [2] is 53.2 °C.
On to TCCGTGAAAACGGA (((((....))))), for which, in data set [1], the folding enthalpy was -18 kcal/mol. Moreover, the Tm in data set [2] is 53.8 °C.
As for TCCTCGAAAGAGGA (((((....))))), the folding enthalpy in data set [1] is -17.6 kcal/mol. Also, in data set [2], the Tm worked out at 52.7 °C.
For TCGAGGAAACTCGA (((((....))))) the same measures were -18.8 kcal/mol and 48 °C.
Regarding TCGCAGAAATGCGA (((((....))))), in data set [1], the folding enthalpy was -17.1 kcal/mol. Moreover, the Tm in data set [2] worked out at 54.4 °C.
On the same counts, the results for TCTTGGAAACAAGA (((((....))))) are -11.1 kcal/mol and 35.7 °C.
Regarding TGCTGGAAACAGCA (((((....))))), the folding enthalpy in data set [1] is -19.4 kcal/mol. Besides, the Tm in data set [2] is 53.1 °C.
As to TGCTTGAAAAAGCA (((((....))))), the folding enthalpy in data set [1] was -8.9 kcal/mol. For the same sequence, in data set [2], the Tm was determined as 47.9 °C.
Consider TGGATGAAAATCCA (((((....))))), for which, in data set [1], the folding enthalpy was -17.8 kcal/mol. Also, in data set [2], the Tm was 46.1 °C.
For TGTGGGAAACCACA (((((....))))) the same measures were -20.5 kcal/mol and 49.6 °C.
Turning to TTACCGAAAGGTAA (((((....))))), the folding enthalpy in data set [1] is -16.7 kcal/mol. In addition, the Tm in data set [2] worked out at 50.4 °C.
On the same counts, the results for TTCTGGAAACAGAA (((((....))))) are -15.6 kcal/mol and 35.4 °C.
For TTGCGGAAACGCAA (((((....))))) the same measures were -18.1 kcal/mol and 57.6 °C.
On the same counts, the results for TTGGAGAAATCCAA (((((....))))) are -11.1 kcal/mol and 35.5 °C.
Consider TTGGGGAAACCCAA (((((....))))), for which, in data set [1], the folding enthalpy was -17.4 kcal/mol. In addition, the Tm in data set [2] came out at 43.4 °C.
On the same counts, the results for TTGTCGAAAGACAA (((((....))))) are -18.1 kcal/mol and 55 °C.
As for TTTACGAAAGTAAA (((((....))))), the folding enthalpy in data set [1] is -13.5 kcal/mol. Also, in data set [2], the Tm is 42.7 °C.
On to TTTCAGAAATGAAA (((((....))))), for which the folding enthalpy in data set [1] was -5.49 kcal/mol. Besides, the Tm in data set [2] is 18 °C.
